Consider 55 compounds from ChEMBL document CHEMBL4038306, “Development of an Aryloxazole Class of Hepatitis C Virus Inhibitors Targeting the Entry Stage of the Viral Replication Cycle” (J Med Chem, 2017).

Data set [1] in a line: Kinetic solubility of the compound in pH 7.4 phosphate buffer. The class given is physicochemical. The note with it: read-out: Kinetic_solubility.
Data set [2] can be described thus: Permeability of the compound by PAMPA. The class given is physicochemical. The settings on record: for Papp: read-out: permeability. The method in brief:
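Passive diffusion measured by stirred double-sink PAMPA; permeability expressed in 10⁻⁶ cm/s.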
In general terms: In PAMPA a lipid-coated filter parts donor from acceptor wells.

Converted amounts (≈) assume the structure as drawn.

For the compound `Cc1cccc(Cl)c1-c1nc(CN2CCC(C(=O)NCCCN3CCC(C)(C)CC3)CC2)c(C)o1`, the solubility kinetic in data set [1] was over 0.074 mg/mL.

As for `CC[C@@H]1C[C@H](CC)CN(CCCNC(=O)C2CCN(Cc3nc(-c4ccccc4C)oc3C)CC2)C1`, the permeability in data set [2] is 12670 nm/s.

As to `Cc1cccc(C)c1-c1nc(CN2CCC(C(=O)NCCCN3C[C@H](C)C[C@H](C)C3)CC2)c(C)o1`, the Papp in data set [2] was found to be 2540 nm/s. In data set [1], the solubility kinetic amounted to 0.0559 mg/mL (≈ 116 µM).

In the case of `COc1cccc(Br)c1-c1nc(CN2CCC(C(=O)NCCCN3C[C@H](C)C[C@H](C)C3)CC2)c(C)o1`, the Papp in data set [2] is 2450 nm/s. For the same compound, the solubility kinetic in data set [1] was over 0.083 mg/mL.

Turning to `Cc1ccccc1-c1nc(CN2CCC(C(=O)NCCCN3CCC(C)(C)CC3)CC2)c(C)o1`, in data set [2], the Papp came to 2410 nm/s. Besides, the solubility kinetic in data set [1] is over 0.069 mg/mL.

In the case of `Cc1ccc(-c2nc(CN3CCC(C(=O)NCCCN4C[C@H](C)C[C@H](C)C4)CC3)c(C)o2)c(C)c1`, in data set [2], the Papp is 3530 nm/s. Besides, in data set [1], the solubility kinetic is over 0.071 mg/mL.

Regarding `Cc1oc(-c2ccc(Cl)cc2)nc1CN1CCC(C(=O)NCCCN2C[C@H](C)C[C@H](C)C2)CC1`, the Papp in data set [2] is over 6350 nm/s. Besides, in data set [1], the solubility kinetic was over 0.072 mg/mL.

Regarding `Cc1ccc(-c2nc(CN3CCC(C(=O)NCCCN4C[C@H](C)C[C@H](C)C4)CC3)c(C)o2)cc1`, in data set [2], the Papp amounted to 2740 nm/s. For the same compound, the solubility kinetic in data set [1] is over 0.069 mg/mL.

`COc1cccc(OC)c1-c1nc(CN2CCC(C(=O)NCCCN3C[C@H](C)C[C@H](C)C3)CC2)c(C)o1`: the solubility kinetic in data set [1] is over 0.076 mg/mL.

As to `Cc1cccc(Cl)c1-c1nc(CN2CCC(C(=O)NCCCN3CCC(C(C)C)CC3)CC2)c(C)o1`, in data set [1], the solubility kinetic was over 0.076 mg/mL.

In the case of `Cc1oc(-c2cccc(Cl)c2)nc1CN1CCC(C(=O)NCCCN2C[C@H](C)C[C@H](C)C2)CC1`, the Papp in data set [2] is 6150 nm/s. Besides, the solubility kinetic in data set [1] was over 0.072 mg/mL.

Turning to `CCN(CC)CCCCNC(=O)C1CCN(Cc2nc(-c3ccc(OC)c(OC)c3)oc2C)CC1`, in data set [2], the Papp came out at 104 nm/s. Moreover, the solubility kinetic in data set [1] was over 0.072 mg/mL.

Consider `Cc1ccc(C)c(-c2nc(CN3CCC(C(=O)NCCCN4C[C@H](C)C[C@H](C)C4)CC3)c(C)o2)c1`, for which the solubility kinetic in data set [1] was 0.0561 mg/mL (≈ 117 µM).

Take `Cc1ccccc1-c1nc(CN2CCC(C(=O)NCCCN3CCC(C)CC3)CC2)c(C)o1`: in data set [2], the Papp worked out at 4250 nm/s. Besides, the solubility kinetic in data set [1] was over 0.067 mg/mL.

Turning to `Cc1oc(-c2cccc3ccccc23)nc1CN1CCC(C(=O)NCCCN2C[C@H](C)C[C@H](C)C2)CC1`, the solubility kinetic in data set [1] was over 0.074 mg/mL.

As to `Cc1ccccc1-c1nc(CN2CCC(C(=O)NCCCN3CCCCC3)CC2)c(C)o1`, the Papp in data set [2] was determined as 345 nm/s. The solubility kinetic in data set [1] is over 0.065 mg/mL.

With `Cc1ccccc1-c1nc(CN2CCC(C(=O)NCCCN3C[C@H](C)C[C@@H](C)C3)CC2)c(C)o1` (racemic), in data set [2], the Papp turned out to be 5540 nm/s. Also, the solubility kinetic in data set [1] was over 0.069 mg/mL.

On to `Cc1ccccc1-c1nc(CN2CCC(C(=O)NCCCN3CCCC(CC(C)C)C3)CC2)c(C)o1` (racemic), for which the Papp in data set [2] worked out at 30 nm/s. Besides, the solubility kinetic in data set [1] amounted to 0.0549 mg/mL (≈ 111 µM).

As for `Cc1cccc(-c2nc(CN3CCC(C(=O)NCCCN4C[C@H](C)C[C@H](C)C4)CC3)c(C)o2)c1`, in data set [2], the Papp amounted to 2790 nm/s. Moreover, in data set [1], the solubility kinetic is over 0.069 mg/mL.

As to `Cc1ccccc1-c1nc(CN2CCC(C(=O)NCCCN3CCCC(C(C)C)C3)CC2)c(C)o1` (racemic), the solubility kinetic in data set [1] was over 0.071 mg/mL.

For the compound `Cc1oc(-c2c(Cl)cccc2C(F)(F)F)nc1CN1CCC(C(=O)NCCCN2C[C@H](C)C[C@H](C)C2)CC1`, in data set [1], the solubility kinetic worked out at 0.0651 mg/mL (≈ 117 µM).

In the case of `Cc1ccccc1-c1nc(CN2CCC(C(=O)NCCCN3[C@H](C)CCC[C@@H]3C)CC2)c(C)o1`, in data set [2], the Papp was 554 nm/s. In addition, the solubility kinetic in data set [1] was over 0.069 mg/mL.

As to `Cc1oc(-c2c(Cl)cccc2Cl)nc1CN1CCC(C(=O)NCCCN2C[C@H](C)C[C@H](C)C2)CC1`, the solubility kinetic in data set [1] is over 0.077 mg/mL.

As to `Cc1cccc(Cl)c1-c1nc(CN2CCC(C(=O)NCCCN3CCCC(C)C3)CC2)c(C)o1` (racemic), the Papp in data set [2] is 6510 nm/s. In addition, the solubility kinetic in data set [1] was found to be 0.0526 mg/mL (≈ 108 µM).

Turning to `Cc1ccccc1-c1nc(CN2CCC(C(=O)NCCCN3C[C@H](C)C[C@H](C)C3)CC2)c(C)o1`, the Papp in data set [2] was determined as 4890 nm/s. Further, the solubility kinetic in data set [1] came out at 0.0539 mg/mL (≈ 115 µM).

Regarding `Cc1ccccc1-c1nc(CN2CCC(C(=O)N3CCN(CCN(C)C)CC3)CC2)c(C)o1`, the Papp in data set [2] is 140 nm/s. Moreover, in data set [1], the solubility kinetic is over 0.067 mg/mL.

Turning to `Cc1ccccc1-c1nc(CN2CCC(C(=O)NCCCN3CC4CCCC(C4)C3)CC2)c(C)o1`, the Papp in data set [2] turned out to be 3310 nm/s. Also, the solubility kinetic in data set [1] was over 0.071 mg/mL.

As to `Cc1ccc(-c2nc(CN3CCC(C(=O)NCCCN4C[C@H](C)C[C@H](C)C4)CC3)c(C)o2)cc1C`, in data set [2], the Papp was 2190 nm/s. In addition, the solubility kinetic in data set [1] was over 0.071 mg/mL.

As to `CCc1ccccc1-c1nc(CN2CCC(C(=O)NCCCN3C[C@H](C)C[C@H](C)C3)CC2)c(C)o1`, the Papp in data set [2] was 1060 nm/s. The solubility kinetic in data set [1] came out at 0.0559 mg/mL (≈ 116 µM).

Turning to `Cc1ccccc1-c1nc(CN2CCC(C(=O)NCCN3C[C@H](C)C[C@H](C)C3)CC2)c(C)o1`, the Papp in data set [2] came out at 7120 nm/s. Moreover, the solubility kinetic in data set [1] is over 0.067 mg/mL.

With `Cc1ccccc1-c1nc(CN2CCC(C(=O)N3CCN(C4CCN(C)CC4)CC3)CC2)c(C)o1`, in data set [2], the Papp was under 32 nm/s. For the same compound, the solubility kinetic in data set [1] was over 0.071 mg/mL.

Turning to `Cc1oc(-c2c(Br)cccc2Br)nc1CN1CCC(C(=O)NCCCN2C[C@H](C)C[C@H](C)C2)CC1`, the Papp in data set [2] was under 10 nm/s. Further, in data set [1], the solubility kinetic came out at 0.0624 mg/mL (≈ 102 µM).

Regarding `Cc1ccccc1-c1nc(CN2CCC(C(=O)NCCCN3CC(C)(C)CC(C)(C)C3)CC2)c(C)o1`, the Papp in data set [2] is over 14000 nm/s.

For the compound `Cc1ccccc1-c1nc(CN2CCC(C(=O)NCCCN3C[C@H](C)C[C@H](C)C3)CC2)c(C)s1`, in data set [1], the solubility kinetic is over 0.071 mg/mL.

With `Cc1ccccc1-c1nc(CN2CCC(C(=O)NCCCN3CCCC(C)C3)CC2)c(C)o1` (racemic), in data set [1], the solubility kinetic is over 0.067 mg/mL.

As for `Cc1ccccc1-c1nc(CN2CCC(C(=O)NCCCN3CCOCC3)CC2)c(C)o1`, in data set [2], the Papp amounted to 4320 nm/s. The solubility kinetic in data set [1] was over 0.065 mg/mL.

As to `Cc1cccc(Cl)c1-c1nc(CN2CCC(C(=O)NCCCN3C[C@H](C)C[C@H](C)C3)CC2)c(C)o1`, the Papp in data set [2] amounted to 1960 nm/s. Also, the solubility kinetic in data set [1] was over 0.074 mg/mL.

With `Cc1ccccc1-c1nc(CN2CCC(C(=O)NCCCCN3C[C@H](C)C[C@H](C)C3)CC2)c(C)o1`, the Papp in data set [2] amounted to 2880 nm/s. Besides, the solubility kinetic in data set [1] is over 0.071 mg/mL.

Turning to `Cc1cc(-c2nc(CN3CCC(C(=O)NCCCN4CCC(C(C)C)CC4)CC3)co2)ccc1F`, the Papp in data set [2] is 2760 nm/s. In data set [1], the solubility kinetic is over 0.072 mg/mL.

Take `Cc1oc(-c2c(C)c(C)c(C)c(C)c2C)nc1CN1CCC(C(=O)NCCCN2C[C@H](C)C[C@H](C)C2)CC1`: the Papp in data set [2] was 4550 nm/s.

As to `Cc1ccccc1-c1nc(CN2CCC(C(=O)NCCCN3CCC(C(C)C)CC3)CC2)c(C)o1`, in data set [2], the Papp came out at 3960 nm/s. Moreover, in data set [1], the solubility kinetic is over 0.071 mg/mL.

With `COc1ccc(-c2nc(CN3CCC(C(=O)NCCCN4C[C@H](C)C[C@H](C)C4)CC3)c(C)o2)cc1OC`, in data set [2], the Papp is 819 nm/s. Further, the solubility kinetic in data set [1] is over 0.076 mg/mL.

Consider `CC[C@@H]1C[C@H](CC)CN(CCCNC(=O)C2CCN(Cc3nc(-c4c(F)cccc4F)oc3C)CC2)C1`, for which the Papp in data set [2] was found to be 1300 nm/s.

With `Cc1cc(C)cc(-c2nc(CN3CCC(C(=O)NCCCN4C[C@H](C)C[C@H](C)C4)CC3)c(C)o2)c1`, the Papp in data set [2] came to 8640 nm/s. Besides, in data set [1], the solubility kinetic is over 0.071 mg/mL.

Regarding `Cc1oc(-c2c(Cl)cccc2Br)nc1CN1CCC(C(=O)NCCCN2C[C@H](C)C[C@H](C)C2)CC1`, in data set [1], the solubility kinetic was over 0.083 mg/mL.

On to `Cc1oc(-c2c(F)cccc2F)nc1CN1CCC(C(=O)NCCCN2C[C@H](C)C[C@H](C)C2)CC1`, for which the Papp in data set [2] turned out to be 824 nm/s. In addition, the solubility kinetic in data set [1] was over 0.072 mg/mL.

With `COc1cccc(Cl)c1-c1nc(CN2CCC(C(=O)NCCCN3C[C@H](C)C[C@H](C)C3)CC2)c(C)o1`, the Papp in data set [2] was 510 nm/s. The solubility kinetic in data set [1] was over 0.076 mg/mL.

With `Cc1cccc(F)c1-c1nc(CN2CCC(C(=O)NCCCN3C[C@H](C)C[C@H](C)C3)CC2)c(C)o1`, the Papp in data set [2] came to 2340 nm/s. In addition, the solubility kinetic in data set [1] was over 0.072 mg/mL.

Take `Cc1ccc2ccccc2c1-c1nc(CN2CCC(C(=O)NCCCN3C[C@H](C)C[C@H](C)C3)CC2)c(C)o1`: in data set [2], the Papp stood at 5470 nm/s. For the same compound, the solubility kinetic in data set [1] was over 0.076 mg/mL.

In the case of `Cc1oc(-c2ccccc2Cl)nc1CN1CCC(C(=O)NCCCN2C[C@H](C)C[C@H](C)C2)CC1`, the Papp in data set [2] came to 3520 nm/s. The solubility kinetic in data set [1] was over 0.072 mg/mL.

Regarding `COc1cccc(F)c1-c1nc(CN2CCC(C(=O)NCCCN3C[C@H](C)C[C@H](C)C3)CC2)c(C)o1`, the solubility kinetic in data set [1] was over 0.074 mg/mL.

As to `Cc1oc(-c2c3ccccc3cc3ccccc23)nc1CN1CCC(C(=O)NCCCN2C[C@H](C)C[C@H](C)C2)CC1`, the solubility kinetic in data set [1] is 0.0621 mg/mL (≈ 112 µM).

In the case of `CCCN(CCC)CCNC(=O)C1CCN(Cc2nc(-c3ccccc3C)oc2C)CC1`, the Papp in data set [2] stood at 9130 nm/s. For the same compound, the solubility kinetic in data set [1] is over 0.065 mg/mL.

With `COc1cccc(C)c1-c1nc(CN2CCC(C(=O)NCCCN3C[C@H](C)C[C@H](C)C3)CC2)c(C)o1`, in data set [2], the Papp came out at 1980 nm/s. Besides, the solubility kinetic in data set [1] is over 0.073 mg/mL.

In the case of `Cc1cc(-c2nc(CN3CCC(C(=O)NCCCN4C[C@H](C)C[C@H](C)C4)CC3)co2)ccc1F`, the Papp in data set [2] is 2150 nm/s. Moreover, the solubility kinetic in data set [1] is over 0.07 mg/mL.
